In ChEMBL document CHEMBL1126826, “2'-(Trimethylammonio)ethyl 4-(hexadecyloxy)-3(S)-methoxybutanephosphonate: a novel potent antineoplastic agent” (J Med Chem, 1993):
Several values for one entry are separate records, joined by “and”; a condition that tells them apart may be missing. Equal values may be shown once.

Key:
[1] = Effect on […] cell growth expressed as percent number of colonies compared to control at a concentration of 10 uM; assay type: functional, Mus musculus
Summary of the method: (§1)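 WEHI-3B murine cells grown in methyl cellulose/RPMI colony (clonogenic) assay with compound at a range of concentrations for 5 days in 60-mm dishes. Colonies counted after 5 days and expressed as percentage of untreated control colonies. Mean of three experiments run in triplicate ± SD. IC50 taken from the concentration-response.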

[2] = Effect on […] cell growth expressed as percent number of colonies compared to control at a concentration of 2.5 uM; assay type: functional, Mus musculus; summary of the method: as §1
[3] = Effect on […] cell growth expressed as percent number of colonies compared to control at a concentration of 1.2 uM; assay type: functional, Mus musculus; summary of the method: as §1
[4] = Effect on […] cell growth expressed as percent number of colonies compared to control at a concentration of 5 uM; assay type: functional, Mus musculus; summary of the method: as §1
[5] = Compounds were evaluated for antineoplastic activity against […] cells using clonogenic assays.; assay type: functional, cell-based; details: Mus musculus; summary of the method: as §1
[6] = Effect on […] cell growth expressed as percent number of colonies compared to control at a concentration of 20 uM; assay type: functional, Mus musculus; summary of the method: as §1
[7] = Effect on […] cell growth expressed as percent number of colonies compared to contro at a concentration of 1.2 uM; assay type: functional, Mus musculus; summary of the method: as §1
[8] = Effect on […] cell growth expressed as percent number of colonies compared to contro at a concentration of 20 uM; assay type: functional, Mus musculus; summary of the method: as §1
[9] = Effect on […] cell growth expressed as percent number of colonies compared to contro at a concentration of 0.6 uM; assay type: functional, cell-based; details: Mus musculus; summary of the method: as §1
[10] = Effect on […] cell growth expressed as percent number of colonies compared to contro at a concentration of 5 uM; assay type: functional, Mus musculus; summary of the method: as §1
[11] = Effect on […] cell growth expressed as percent number of colonies compared to contro at a concentration of 2.5 uM; assay type: functional, Mus musculus; summary of the method: as §1
[12] = Compounds were evaluated for antineoplastic activity against […] cells using clonogenic assays; assay type: functional, cell-based; details: Mus musculus; summary of the method: as §1
[13] = Effect on […] cell growth expressed as percent number of colonies compared to contro at a concentration of 10 uM; assay type: functional, Mus musculus; summary of the method: as §1

Row | SMILES | Control [1] [%] | Control [2] [%] | Control [3] [%] | Control [4] | IC50 [5] [µM] | Control [6] [%] | Control [7] [%] | Control [8] [%] | percent of control colonies [9] [%] | Control [10] [%] | Control [11] [%] | IC50 [12] [µM] | Control [13] [%]
1 | CCCCCCCCCCCCCCCCOC[C@H](CCP(=O)([O-])OCC[N+](C)(C)C)OC | 30 | 88 | 95 | 58% and 48% | 2.5 | 32 |  |  |  |  |  |  | 
2 | CCCCCCCCCCCCCCCCCCOCC(COP(=O)([O-])OCC[N+](C)(C)C)OC (stereo not drawn) [EDELFOSINE] |  |  |  |  |  |  | 91 | 30 | 105 | 48 | 68 | 2.5 | 36
